Results reported in ChEMBL document CHEMBL4765392, “Development of coumarine derivatives as potent anti-filovirus entry inhibitors targeting viral glycoprotein” (Eur J Med Chem, 2020).

Columns and labels:
[1] = Cytotoxicity against human A549 cells assessed as reduction in cell viability by Celltiter-Glo assay; assay type: cell-based
In short: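 Low-passage A549 cells seeded at 5000/well 24 h ahead, then exposed for 48 h to 3-fold serial compound dilutions in fresh media without virus. Viability read by CellTiter-Glo luminescence and normalized to medium-only cells. CC50 from logistic regression fit of dose-response curves.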

[2] = test system: envelope glycoprotein of Zaire Ebolavirus; experiment: Selectivity index, ratio of CC50 for human A549 cells to IC50 for inhibition of envelope glycoprotein in HIV pseudotyped Zaire Ebolavirus infected in human A549 cells assessed as reduction in virus entry; assay type: toxicity, cell-based; conditions: read-out: Ratio CC50/IC50
In short: (§1)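 IC50 wells also got HIV luciferase pseudovirions bearing MARV GP or EBOV GP, read by luciferase. CC50 wells got fresh media, read by CellTiter-Glo. Both values come from logistic dose-response fits, and the index is CC50 divided by IC50.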

[3] = test system: envelope glycoprotein of Marburgvirus; experiment: Selectivity index, ratio of CC50 for human A549 cells to IC50 for inhibition of envelope glycoprotein in HIV pseudotyped Marburgvirus infected in human A549 cells assessed as reduction in virus entry; assay type: toxicity, cell-based; conditions: read-out: Ratio CC50/IC50; in short: as §1
[4] = Inhibition of envelope glycoprotein in HIV pseudotyped Zaire Ebolavirus infected in human A549 cells assessed as reduction in virus entry measured after 48 hrs by luciferase reporter gene assay; assay type: cell-based; conditions: A549, 48 h
In short: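 A549 cells (5000/well, seeded 24 h prior) incubated 48 h with 3-fold serial compound dilutions premixed with HIV-backbone luciferase pseudovirions bearing EBOV GP. Entry quantified by luciferase signal, normalized to virus-alone cells. IC50 from logistic regression of dose-response curves.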

SMILES	CC50 [1] [µM]	selectivity ratio [2]	selectivity ratio [3]	IC50 [4] [µM]
Cc1c(Cc2ccc(OC(F)(F)F)cc2)c(=O)oc2cc(OC[C@H](O)CN3CCC(C(N)=O)CC3)ccc12	52	55.7	36.3	0.9
Cc1c(Cc2ccccc2)c(=O)oc2cc(OCC(CN3CCC(C(N)=O)CC3)Oc3ccccc3F)ccc12 (stereo not drawn)	79.6	3.5	3.9	22.5
Cc1c(Cc2ccc(-c3ccccc3)cc2)c(=O)oc2cc(OCC(O)CNc3nccs3)ccc12 (stereo not drawn)	38.1	14.1	29.3	2.7
Cc1c(Cc2ccc(OC(F)(F)F)cc2)c(=O)oc2cc(OCC(O)CNCCc3ccncc3)ccc12 (stereo not drawn)	14.3	6.6	10.7	2.2
COc1ccc(OC(COc2ccc3c(C)c(Cc4ccccc4)c(=O)oc3c2)CN2CCC(C(N)=O)CC2)cc1 (stereo not drawn)	94.9	9.1	11.9	10.5
Cc1c(Cc2ccccc2)c(=O)oc2cc(OCC(CN3CCC(C(N)=O)CC3)Oc3ccc([N+](=O)[O-])cc3)ccc12 (stereo not drawn)	94.8	5.9	11.5	16
Cc1c(Cc2ccccc2)c(=O)oc2cc(OCCCNc3nccs3)ccc12	50.1	2.8	3.1	18
NC(=O)C1CCN(CC(O)COc2ccc3c(C4CC4)cc(=O)oc3c2)CC1 (stereo not drawn)	> 100	> 5.7	3	17.7
Cc1c(Cc2ccc(OC(F)(F)F)cc2)c(=O)oc2cc(OC[C@@H](O)CN3CCC(C(N)=O)CC3)ccc12	64.9	92.6	46.3	0.7
Cc1c(Cc2ccc(-c3ccc(C(F)(F)F)cc3)cc2)c(=O)oc2cc(OCC(O)CN3CCC(C(N)=O)CC3)ccc12 (stereo not drawn)	> 100	> 85.7	76.9	1.2
Cc1c(Cc2ccc(-c3ccc(C#N)c(F)c3)cc2)c(=O)oc2cc(OCC(O)CN3CCC(C(N)=O)CC3)ccc12 (stereo not drawn)	29.1	8.2	12.8	3.5
NC(=O)C1CCN(CC(O)COc2ccc3c(C4CC4)c(Cc4ccccc4)c(=O)oc3c2)CC1 (stereo not drawn)	> 100	> 10.6	15.3	9.4
COC(CNCCc1ccncc1)COc1ccc2c(C)c(Cc3ccccc3)c(=O)oc2c1 (stereo not drawn)	16.6	5.9	9.6	2.8
Cc1c(Cc2ccccc2)c(=O)oc2cc(OCC(CN3CCC(C(N)=O)CC3)Oc3ccc(F)cc3)ccc12 (stereo not drawn)	66.4	6.4	5.5	10.4
Cc1c(Cc2ccc(OC(F)(F)F)cc2)c(=O)oc2cc(OCC(O)CNc3nccs3)ccc12 (stereo not drawn)	99	66	82.5	1.5
NC(=O)C1CCN(CC(O)COc2ccc3c(-c4ccccc4)c(Cc4ccccc4)c(=O)oc3c2)CC1 (stereo not drawn)	25.2	8.6	11.6	2.9
Cc1c(Cc2ccc(-c3ccc(C=O)c(F)c3)cc2)c(=O)oc2cc(OCC(O)CN3CCC(C(N)=O)CC3)ccc12 (stereo not drawn)	62.4	5.7	11.9	10.9
